Here are results for 16 molecules from ChEMBL document CHEMBL2375264, “Potent naphthoquinones against antimony-sensitive and -resistant Leishmania parasites: synthesis of novel α- and nor-α-lapachone-based 1,2,3-triazoles by copper-catalyzed azide-alkyne cycloaddition” (Eur J Med Chem, 2013).

Data set [1] can be described thus: Selectivity index, ratio of CC50 for Swiss mouse peritoneal macrophages to IC50 for antimony-sensitive Leishmania infantum MCAN/BR/2002/BH400 promastigote. The class given is functional. In a few lines: (§1)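 SI = CC50 / IC50. CC50 is from Swiss mouse peritoneal macrophages, read by MTT after lavage and 1 h adherence. […] Promastigotes grown in α-MEM with 10% heat-inactivated FBS, hemin and biopterin, pH 7.0, 25 °C. DMSO ≤0.2% final. Triplicate.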

The nature of data set [2]: Selectivity index, ratio of CC50 for Swiss mouse peritoneal macrophages to IC50 for antimony-sensitive Leishmania amazonensis MHOM/BR/1989/BA199 promastigote. It counts as functional. In a few lines:
as §1

A short description of data set [3]: Selectivity index, ratio of CC50 for Swiss mouse peritoneal macrophages to IC50 for antimony-resistant Leishmania infantum MCAN/BR/2002/BH400 promastigote. It counts as functional. In a few lines: (§2)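 SI = CC50/IC50. CC50 comes from Swiss mouse peritoneal macrophages, harvested by lavage with cold RPMI-1640 lacking FBS. Cells seeded at 4.0 × 10⁶/mL, allowed to adhere 1 h, then washed free of non-adherent cells. Viability read by MTT (5 mg/mL stock, 4 h).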

The test system of data set [4] is Leishmania infantum. Put plainly: Antileishmanial activity against antimony-sensitive Leishmania infantum MCAN/BR/2002/BH400 promastigote infected in Swiss mouse peritoneal macrophages after 72 hrs. It counts as functional, organism-based. As to conditions: MCAN/BR/2002/BH400, 72 h. The method in brief: (§3)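 Promastigotes of Sb(III)-sensitive and -resistant lines (resistant to Sb(III) up to 2700), maintained at 25 °C, pH 7.0, in α-MEM with 10% heat-inactivated FBS, kanamycin, ampicillin, L-glutamine, hemin and biopterin. Drugs dissolved in DMSO, diluted in α-MEM across a concentration range, final DMSO ≤0.2%.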

Data set [5] can be described thus: Cytotoxicity against Swiss mouse peritoneal macrophages after 24 hrs by MTT assay. The class given is cell-based, Peritoneal macrophage cell. In a few lines:
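Macrophages from peritoneal lavage of Swiss mice with cold FBS-free RPMI-1640. Cells seeded at 4.0 × 10⁶/mL, adhered 1 h, non-adherent cells washed off. Compounds were DMSO stocks diluted in medium over a concentration range, final DMSO ≤0.2%. Viability read by MTT (5 mg/mL solution, 4 h further incubation). CC50 taken as the 50% cytotoxic concentration.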

The nature of data set [6]: Selectivity index, ratio of CC50 for Swiss mouse peritoneal macrophages to IC50 for antimony-resistant Leishmania amazonensis MHOM/BR/1989/BA199 promastigote. The class given is functional. The method in brief:
as §2

For data set [7], the system named is Leishmania amazonensis. Description: Antileishmanial activity against antimony-sensitive Leishmania amazonensis MHOM/BR/1989/BA199 promastigote infected in Swiss mouse peritoneal macrophages after 72 hrs. The class given is functional, organism-based. As to conditions: MHOM/BR/1989/BA199, 72 h. In a few lines: as §3
Data set [8] relates to Leishmania infantum. Put plainly: Antileishmanial activity against antimony-resistant Leishmania infantum MCAN/BR/2002/BH400 promastigote infected in Swiss mouse peritoneal macrophages after 72 hrs. As to conditions: MCAN/BR/2002/BH400, 72 h. It counts as functional, organism-based. In a few lines: as §3
For data set [9], the system named is Leishmania amazonensis. Description: Antileishmanial activity against antimony-resistant Leishmania amazonensis MHOM/BR/1989/BA199 promastigote infected in Swiss mouse peritoneal macrophages after 72 hrs. As to conditions: MHOM/BR/1989/BA199, 72 h. The class given is functional, organism-based. In a few lines: as §3

Turning to `CC1(C)CC(n2cc(C3CCCCC3)nn2)C2=C(O1)C(=O)c1ccccc1C2=O` (configuration not stated), the “Ratio CC50/IC50” value in [1] is 3.8; in data set [2] it was 0.93; in data set [3], 3.83; in [6] it was 4.52. The IC50 stood at 2.26 µM with Leishmania infantum [4], 9.23 µM in the data set with Leishmania amazonensis [7], 2.24 µM in the data set on Leishmania infantum [8] and 1.9 µM in the data set with Leishmania amazonensis [9]. Further, the CC50 at 24 h in [5] stood at 8.59 µM.
With `CCCCCc1cn(C2CC(C)(C)OC3=C2C(=O)c2ccccc2C3=O)nn1` (configuration not stated), the “Ratio CC50/IC50” value in data set [1] is reported as 3.38; in data set [2], 1.15; in data set [3], 3.13; in data set [6], 3.53. In addition, the IC50 in the data set on Leishmania infantum [4] is 2.04 µM; in the data set with Leishmania amazonensis [7], 6 µM; with Leishmania infantum [8] it was 2.2 µM; with Leishmania amazonensis [9], 1.95 µM. Besides, the midpoint of cytotoxicity in data set [5], the CC50 at 24 h, lay at 6.89 µM.
On to `CCCc1cn(C2CC(C)(C)OC3=C2C(=O)c2ccccc2C3=O)nn1` (configuration not stated), for which the “Ratio CC50/IC50” value in data set [1] came to 2.5; in data set [2] it was 3.38; in data set [3], 4.31; in data set [6], 1.83. In addition, the IC50 in the data set with Leishmania infantum [4] worked out at 5.9 µM; with Leishmania amazonensis [7] it was 4.37 µM; with Leishmania infantum [8], 3.43 µM; in the data set on Leishmania amazonensis [9], 8.04 µM. The same molecule came in with a CC50 at 24 h in data set [5] of 14.8 µM.
With `CCC(C)(O)c1cn(C2CC(C)(C)OC3=C2C(=O)c2ccccc2C3=O)nn1` (configuration not stated), the “Ratio CC50/IC50” value in [1] is reported as 0.54; in data set [2], 0.27; in data set [3] it was 2.92; in data set [6], 0.45. Further, the IC50 came to 17.7 µM with Leishmania infantum [4], 35.2 µM in the data set with Leishmania amazonensis [7], 3.3 µM with Leishmania infantum [8] and 21.6 µM in the data set with Leishmania amazonensis [9]. The molecule further returned a CC50 at 24 h in data set [5] of 9.63 µM.
For the molecule `CC1(C)OC2=C(C(=O)c3ccccc3C2=O)C1n1cc(-c2ccccc2)nn1` (configuration not stated), the “Ratio CC50/IC50” value in [1] was determined as 8.01; in data set [2], 3.74; in data set [3], 7.93; in data set [6], 6.67. Also, the IC50 in the data set with Leishmania infantum [4] stood at 1 µM; with Leishmania amazonensis [7] it was 2.14 µM; with Leishmania infantum [8], 1.01 µM; with Leishmania amazonensis [9], 1.2 µM. The CC50 at 24 h in [5] was determined as 8.01 µM.
As to `CCCCCCc1cn(C2C3=C(OC2(C)C)C(=O)c2ccccc2C3=O)nn1` (configuration not stated), the “Ratio CC50/IC50” value in [1] is 2.47; in data set [2] it was 0.25; in [3], 2.47; in [6], 0.65. The IC50 was found to be 1.12 µM in the data set on Leishmania infantum [4], 11 µM in the data set on Leishmania amazonensis [7], 1.12 µM in the data set with Leishmania infantum [8] and 4.23 µM in the data set on Leishmania amazonensis [9]. The molecule further gave a CC50 at 24 h in data set [5] of 2.77 µM.
As for `CCCCCc1cn(C2C3=C(OC2(C)C)C(=O)c2ccccc2C3=O)nn1` (configuration not stated), the “Ratio CC50/IC50” value was found to be 15.02 in [1], 7.29 in [2], 14 in data set [3] and 14 in [6]. The IC50 was 1.05 µM with Leishmania infantum [4], 2.19 µM in the data set with Leishmania amazonensis [7], 1.14 µM with Leishmania infantum [8] and 1.14 µM in the data set with Leishmania amazonensis [9]. Besides, in data set [5], the CC50 at 24 h amounted to 16 µM.
As for `CCC(C)(O)c1cn(C2C3=C(OC2(C)C)C(=O)c2ccccc2C3=O)nn1` (configuration not stated), the “Ratio CC50/IC50” value in data set [1] was determined as 12.36; in [2] it was 0.99; in data set [3] it was 0.7; in data set [6] it was 0.66. The IC50 in the data set on Leishmania infantum [4] turned out to be 1.45 µM; in the data set on Leishmania amazonensis [7], 18 µM; with Leishmania infantum [8], 25.4 µM; in the data set on Leishmania amazonensis [9] it was 27 µM. This molecule displayed a CC50 at 24 h in data set [5] of 17.9 µM.
On to `CC(C)(O)c1cn(C2C3=C(OC2(C)C)C(=O)c2ccccc2C3=O)nn1` (configuration not stated), for which the “Ratio CC50/IC50” value in data set [1] came to 12.78; in [2], 1.39; in [3] it was 15.01; in [6], 2.71. The IC50 in the data set on Leishmania infantum [4] stood at 1.55 µM; in the data set with Leishmania amazonensis [7], 14.2 µM; in the data set on Leishmania infantum [8], 1.32 µM; in the data set with Leishmania amazonensis [9], 7.31 µM. In [5], the midpoint of cytotoxicity, the CC50 at 24 h, lay at 19.8 µM.
In the case of `CC1(C)OC2=C(C(=O)c3ccccc3C2=O)C1n1cc(C2CCCCC2)nn1` (configuration not stated), the “Ratio CC50/IC50” value in [1] amounted to 10.23; in data set [2], 5.35; in data set [3], 10.51; in [6], 13.47. Besides, the IC50 turned out to be 1.83 µM in the data set on Leishmania infantum [4], 3.5 µM in the data set with Leishmania amazonensis [7], 1.78 µM in the data set on Leishmania infantum [8] and 1.39 µM with Leishmania amazonensis [9]. In data set [5], half-maximal cytotoxicity (CC50 at 24 h) was put at 18.7 µM.
With `CC(C)=CC1=C(O)C(=O)c2ccccc2C1=O`, the “Ratio CC50/IC50” value in [1] and in data set [2] was <0.15 throughout. For the same molecule, the IC50 in the data set with Leishmania infantum [4], in the data set on Leishmania amazonensis [7], with Leishmania infantum [8] and in the data set on Leishmania amazonensis [9] was > 100 µM each time. This molecule also returned a CC50 at 24 h in [5] of 14.6 µM.
Turning to `CC1(C)CC2=C(O1)C(=O)c1ccccc1C2=O`, the “Ratio CC50/IC50” value in data set [1] was 0.5; in data set [2] it was 0.28; in [3] it was 0.6; in data set [6], 0.5. In addition, the IC50 in the data set with Leishmania infantum [4] amounted to 1.54 µM; in the data set on Leishmania amazonensis [7] it was 2.72 µM; in the data set on Leishmania infantum [8] it was 1.28 µM; with Leishmania amazonensis [9], 1.54 µM. The CC50 at 24 h in [5] was 0.77 µM.
As for `CC1(C)CCC2=C(O1)C(=O)c1ccccc1C2=O` [ALPHA-LAPACHONE], the “Ratio CC50/IC50” value was found to be 0.27 in data set [1], 0.24 in data set [2], 0.65 in data set [3] and 0.25 in [6]. The IC50 in the data set with Leishmania infantum [4] came to 13.9 µM; in the data set on Leishmania amazonensis [7] it was 16.1 µM; in the data set on Leishmania infantum [8], 5.85 µM; in the data set on Leishmania amazonensis [9] it was 15.2 µM. This molecule yielded a CC50 at 24 h in data set [5] of 3.8 µM.
For the molecule `CC(C)=CCC1=C(O)C(=O)c2ccccc2C1=O` [LAPACHOL], the “Ratio CC50/IC50” value in data set [1] stood at 1.71; in [2], 0.58; in data set [3], 0.59; in data set [6], 0.94. Further, the IC50 came to 34.7 µM with Leishmania infantum [4], 102 µM in the data set on Leishmania amazonensis [7], 99.9 µM in the data set on Leishmania infantum [8] and 63.3 µM in the data set on Leishmania amazonensis [9]. The CC50 at 24 h in data set [5] was 59.3 µM.
On to `CC1(C)CCC2=C(O1)c1ccccc1C(=O)C2=O` [LAPACHONE], for which the “Ratio CC50/IC50” value came out at 1.14 in [1], 0.27 in data set [2], 0.7 in data set [3] and 0.57 in data set [6]. Moreover, the IC50 turned out to be 0.67 µM in the data set on Leishmania infantum [4], 2.9 µM in the data set on Leishmania amazonensis [7], 1.13 µM in the data set on Leishmania infantum [8] and 1.39 µM with Leishmania amazonensis [9]. Further, the CC50 at 24 h in data set [5] is 0.79 µM.
In the case of `CC1(C)CC2=C(O1)c1ccccc1C(=O)C2=O` [NOR-BETA-LAPACHONE], the “Ratio CC50/IC50” value came to 1.36 in data set [1], 0.62 in data set [2], 0.97 in [3] and 0.97 in data set [6]. In addition, the IC50 is 1.14 µM with Leishmania infantum [4], 2.48 µM in the data set on Leishmania amazonensis [7], 1.6 µM in the data set with Leishmania infantum [8] and 1.59 µM in the data set with Leishmania amazonensis [9]. This molecule returned a CC50 at 24 h in data set [5] of 1.55 µM.
